Values belong to the compound of their own block, whether it stands above or below them.
Tests used:
MAC15A [1] = experiment: Cytotoxicity against MAC15A mouse adenocarcinomas of the colon cells; type: functional, cell-based; conditions: Mus musculus, MAC15A
How it was run: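 MTT assay. MAC15A cells were seeded at 2 × 10^3 per well and attached overnight at 37 °C, 5% CO2. Drugs were dissolved in DMSO and diluted in medium (max 0.1% DMSO), eight wells per concentration, 96 h exposure. MTT (0.5 mg/mL) was then added for 24 h. Formazan was dissolved in DMSO and read at 550 nm. Survival is relative to vehicle control; IC50 from triplicate experiments.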

Plasmodium falciparum [2] = experiment: In vitro antiplasmodial activity for Plasmodium falciparum; type: functional, organism-based; conditions: Plasmodium falciparum
How it was run: (§1)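 P. falciparum K1 ring-stage cultures in human A+ erythrocytes (RPMI 1640, A+ serum, glucose), at 2.5% hematocrit and 1% parasitemia. Two-fold serial dilutions in duplicate, final DMSO ≤0.5%. Incubated 48 h at 37 °C under 93% N2/3% O2/4% CO2. Growth read as parasite lactate dehydrogenase activity (APAD/NBT, 550 nm). IC50 by linear regression; at least three separate determinations.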

MAC15A [3] = experiment: Ratio of cytotoxic to that of antiplasmodial activity was determined; type: functional, Mus musculus
Mus musculus [4] = species: Mus musculus; experiment: Mean survival time taken as number of days before illness due to Plasmodium berghei in untreated mice (Mus musculus); type: functional
How it was run: (§2)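 Peters' 4-day suppressive test in female BALB/c mice (18-20 g), five per group. Each mouse got 1 × 10^7 P. berghei ANKA-infected erythrocytes iv. Drug was given ip in 0.2 mL daily for 4 consecutive days. Survival time was the number of days before signs of malaria illness, compared with untreated infected controls.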

Mus musculus [5] = experiment: Mean survival time taken as number of days before illness due to Plasmodium berghei when mice (Mus musculus) treated with 25 mg/kg dose for 4 days; type: functional; how it was run: as §2
Mus musculus [6] = experiment: In vivo antimalarial activity of compound against Plasmodium berghei was determined as suppression of parasitemia in mice (Mus musculus) at 25 mg/kg treated for 4 days; type: functional
How it was run: (§3)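 Peters 4-day suppressive test in female BALB/c mice (18–20 g), five per group. Mice were infected iv with 1 × 10^7 P. berghei ANKA-infected erythrocytes. Drug was given ip daily for four consecutive days. Blood smears were taken on day 5, and % parasitemia suppression was calculated against untreated infected controls. Survival was recorded as days until signs of malaria illness.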

Mus musculus [7] = experiment: In vivo antimalarial activity of compound against Plasmodium berghei in mice (Mus musculus) at dose of 25 mg/kg treated for 4 days; type: functional; how it was run: as §3
[8] = target: T1, Histidine-rich protein PFHRP-II (Plasmodium falciparum) (UniProt P05227); experiment: Antiplasmodial activity as IC50 against Beta-hematin formation; type: functional
T1 sequence (whole entry): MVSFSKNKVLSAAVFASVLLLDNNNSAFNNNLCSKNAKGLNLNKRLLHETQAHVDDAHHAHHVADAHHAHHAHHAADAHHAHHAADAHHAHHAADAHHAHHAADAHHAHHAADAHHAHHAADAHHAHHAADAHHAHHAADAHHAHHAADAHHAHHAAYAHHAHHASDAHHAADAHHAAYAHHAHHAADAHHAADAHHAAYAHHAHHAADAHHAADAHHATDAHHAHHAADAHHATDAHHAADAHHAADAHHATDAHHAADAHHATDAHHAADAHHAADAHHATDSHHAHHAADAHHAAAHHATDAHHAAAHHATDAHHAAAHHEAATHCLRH
How it was run: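 β-Hematin inhibition (BHIA) assay: hemin (0.4 µmol/well) in DMSO with compound at 0.25–2 (or 4) molar equivalents to hemin, in triplicate. Final DMSO was 25%. Formation started with 8 M acetate buffer pH 5.0, then 37 °C for 18 h. The centrifuged pellet was dissolved in 0.1 M NaOH and read at 405 nm. BHIA50 is the drug equivalents relative to hemin giving 50% inhibition.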

Plasmodium falciparum [9] = experiment: […] accumulation into acidic parasitic food vacuole at pH=5.5; type: functional
[10] = Ionization constant for the compound; type: physicochemical
Mus musculus [11] = experiment: In vivo antimalarial activity of compound against Plasmodium berghei in mice (Mus musculus) at dose of 50 mg/kg treated for 4 days; type: functional
Plasmodium falciparum [12] = experiment: In vitro antiplasmodial concentration against multidrug-resistant Plasmodium falciparum K1; type: functional, organism-based; how it was run: as §1
Plasmodium falciparum [13] = experiment: Normalized IC50 as product of antiplasmodial IC50 and vacuolar accumulation IC50; type: functional, organism-based
Plasmodium falciparum [14] = experiment: […] accumulation into acidic parasitic food vacuole (pH=5.5) relative to Cryptolepine; type: functional
How it was run: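 Calculated from each compound's spectrophotometric pKa via a pH-trapping equation, assuming food-vacuole pH 5.5 and external pH 7.4. The result is expressed relative to cryptolepine's ratio. pKa came from UV spectra (0.05 mg mL-1) in at least seven buffers of pH 5.8–13.0, plus 0.1 M NaOH and 0.1 M HCl. pKa was taken as the midpoint of the λmax absorbance plot. Two experiments per compound.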

Mus musculus [15] = experiment: In vivo antimalarial activity of compound against Plasmodium berghei was determined as suppression of parasitemia in mice (Mus musculus) at 50 mg/kg treated for 4 days; type: functional
Mus musculus [16] = experiment: Mean survival time taken as number of days before illness due to Plasmodium berghei when mice (Mus musculus) treated with 50 mg/kg dose for 4 days; type: functional; how it was run: as §2

Compound: C[n+]1c2cc(Cl)ccc2cc2[nH]c3ccc(Br)cc3c21.[Cl-]
IC50 (MAC15A [1]): 1.14 µM
IC50 (Plasmodium falciparum [2]): 0.037 µM
Ratio (MAC15A [3]): 30.8

Compound: Cc1ccc2cc3[nH]c4ccc(Br)cc4c3[n+](C)c2c1.[Cl-]
IC50 (MAC15A [1]): 5.21 µM
IC50 (Plasmodium falciparum [2]): 0.26 µM
Ratio (MAC15A [3]): 20

Compound: C[n+]1c2ccccc2cc2[nH]c3cc(Cl)ccc3c21.[I-]
Mean survival time (Mus musculus [4]): 9.6 days
Mean survival time (Mus musculus [5]): 14 days

IC50 (Plasmodium falciparum [2]): 4.69 µM
Compound: C[n+]1c2c(Cl)cccc2cc2[nH]c3ccccc3c21.[Cl-]
IC50 (MAC15A [1]): 3.54 µM
Ratio (MAC15A [3]): 0.76

Compound: C[n+]1c2ccc(Br)cc2cc2[nH]c3ccc([N+](=O)[O-])cc3c21.[Cl-]
Suppression of parasitemia (Mus musculus [6]): 90.75%
IC50 (MAC15A [1]): 1.03 µM
Parasitemia (Mus musculus [7]): 1.34%
Mean survival time (Mus musculus [4]): 6.4 days
IC50 (Plasmodium falciparum [2]): 0.07 µM
Ratio (MAC15A [3]): 14.7
Mean survival time (Mus musculus [5]): 13 days

BHIA50 [8]: 1.64
pKa [10]: 11.8
Compound: C[n+]1c2ccccc2cc2[nH]c3ccccc3c21.O=S(=O)([O-])O
Vascular accumulation ratio (Plasmodium falciparum [9]): 79.43

IC50 (Plasmodium falciparum [2]): 0.088 µM
Compound: C[n+]1c2ccc(Cl)c(Cl)c2cc2[nH]c3ccccc3c21.[Cl-]
IC50 (MAC15A [1]): 1.91 µM
Ratio (MAC15A [3]): 21.7

Compound: Cc1ccc2cc3[nH]c4ccccc4c3[n+](C)c2c1.[Cl-]
IC50 (MAC15A [1]): 3.51 µM
IC50 (Plasmodium falciparum [2]): 0.149 µM
Ratio (MAC15A [3]): 23.6

Compound: C[n+]1c2ccc(Cl)cc2cc2[nH]c3ccccc3c21.[Cl-]
IC50 (MAC15A [1]): 2.24 µM
IC50 (Plasmodium falciparum [2]): 0.166 µM
Ratio (MAC15A [3]): 13.5

Compound: C[n+]1c2ccc(F)cc2cc2[nH]c3ccccc3c21.[Cl-]
Parasitemia (Mus musculus [11]): 5.98%
IC50 (MAC15A [1]): 4.79 µM
IC50 (Plasmodium falciparum [12]): 1.21 µM
BHIA50 [8]: 1.24
Vascular accumulation ratio (Plasmodium falciparum [9]): 79.41
Mean survival time (Mus musculus [4]): 5 days
IC50 (Plasmodium falciparum [2]): 1.21 µM
IC50 (Plasmodium falciparum [13]): 1.21 µM
Ratio (Plasmodium falciparum [14]): 1
Ratio (MAC15A [3]): 3.96
Suppression of parasitemia (Mus musculus [15]): 55.1%
Mean survival time (Mus musculus [16]): 5 days
pKa [10]: 11.2

Compound: COc1ccc2c(c1)cc1[nH]c3ccccc3c1[n+]2C.[Cl-]
Parasitemia (Mus musculus [11]): 12.08%
IC50 (MAC15A [1]): 4.31 µM
IC50 (Plasmodium falciparum [12]): 0.95 µM
BHIA50 [8]: 1.96
Vascular accumulation ratio (Plasmodium falciparum [9]): 79.43
Mean survival time (Mus musculus [4]): 5 days
IC50 (Plasmodium falciparum [2]): 0.95 µM
IC50 (Plasmodium falciparum [13]): 0.95 µM
Ratio (Plasmodium falciparum [14]): 1
Ratio (MAC15A [3]): 4.54
Suppression of parasitemia (Mus musculus [15]): 9.3%
Mean survival time (Mus musculus [16]): 5 days
pKa [10]: 11.4

Compound: C[n+]1c2ccccc2cc2[nH]c3c([N+](=O)[O-])cccc3c21.[Cl-]
BHIA50 [8]: 0.84
Vascular accumulation ratio (Plasmodium falciparum [9]): 78.94
IC50 (Plasmodium falciparum [13]): 6.85 µM
pKa [10]: 9.6

Reference: ChEMBL document CHEMBL1143585, “Synthesis of some cryptolepine analogues, assessment of their antimalarial and cytotoxic activities, and consideration of their antimalarial mode of action” (J Med Chem, 2005)
